As a reminder, the IC50 is the concentration needed to halve the response being measured. A word on the Cmax: it is the highest concentration seen after dosing.

SMILES strings stand for the structures.

For data set [1], the target named is T1, Solute carrier organic anion transporter family member 2B1 (Homo sapiens, UniProt O94956).
T1 sequence (O94956 whole entry): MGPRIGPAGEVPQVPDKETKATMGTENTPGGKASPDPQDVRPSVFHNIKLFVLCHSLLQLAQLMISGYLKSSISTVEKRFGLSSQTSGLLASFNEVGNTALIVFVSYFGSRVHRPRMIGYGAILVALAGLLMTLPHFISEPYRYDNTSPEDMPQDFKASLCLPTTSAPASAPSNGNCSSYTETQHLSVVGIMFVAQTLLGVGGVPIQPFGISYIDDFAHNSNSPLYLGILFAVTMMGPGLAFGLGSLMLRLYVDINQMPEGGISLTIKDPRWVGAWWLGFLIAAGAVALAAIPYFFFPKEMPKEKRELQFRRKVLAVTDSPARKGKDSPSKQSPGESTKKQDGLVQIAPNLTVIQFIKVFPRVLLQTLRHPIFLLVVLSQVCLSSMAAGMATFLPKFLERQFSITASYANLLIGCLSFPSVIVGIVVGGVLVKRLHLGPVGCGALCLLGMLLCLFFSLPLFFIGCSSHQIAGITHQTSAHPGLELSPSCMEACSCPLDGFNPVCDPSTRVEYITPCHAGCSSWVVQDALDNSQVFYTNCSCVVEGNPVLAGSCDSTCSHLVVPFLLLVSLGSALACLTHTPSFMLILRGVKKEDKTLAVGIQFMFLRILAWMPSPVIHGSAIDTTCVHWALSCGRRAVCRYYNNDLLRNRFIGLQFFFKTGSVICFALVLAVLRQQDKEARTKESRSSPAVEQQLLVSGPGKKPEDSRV
Briefly: Inhibition of OATP2B1 (unknown origin) expressed in MDCK2 cells assessed as reduction of [3H]estrone-3-sulfate uptake at 10 uM after 3 mins by beta-counting. The data set is classed as ADME, cell-based. The following applies: mdck-ii, 0.05 h. Summed up: (§1)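 Confluent cells were washed in PBS, then given 1 µM [3H]-E2 17G (OATP1B1, OATP1B3 HEK293) or 1 µM [3H]-E1S (OATP2B1 MDCKII) with 10 µM compound in HBSS pH 7.4 for 3 min at 37°C. Uptake into mock or parental cells was subtracted after protein normalization. Results are % vehicle, mean ± SD of at least three experiments in triplicate.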

Data set [2] addresses T2, Solute carrier organic anion transporter family member 1B1 (Homo sapiens, UniProt Q9Y6L6).
T2 sequence (Q9Y6L6 whole entry): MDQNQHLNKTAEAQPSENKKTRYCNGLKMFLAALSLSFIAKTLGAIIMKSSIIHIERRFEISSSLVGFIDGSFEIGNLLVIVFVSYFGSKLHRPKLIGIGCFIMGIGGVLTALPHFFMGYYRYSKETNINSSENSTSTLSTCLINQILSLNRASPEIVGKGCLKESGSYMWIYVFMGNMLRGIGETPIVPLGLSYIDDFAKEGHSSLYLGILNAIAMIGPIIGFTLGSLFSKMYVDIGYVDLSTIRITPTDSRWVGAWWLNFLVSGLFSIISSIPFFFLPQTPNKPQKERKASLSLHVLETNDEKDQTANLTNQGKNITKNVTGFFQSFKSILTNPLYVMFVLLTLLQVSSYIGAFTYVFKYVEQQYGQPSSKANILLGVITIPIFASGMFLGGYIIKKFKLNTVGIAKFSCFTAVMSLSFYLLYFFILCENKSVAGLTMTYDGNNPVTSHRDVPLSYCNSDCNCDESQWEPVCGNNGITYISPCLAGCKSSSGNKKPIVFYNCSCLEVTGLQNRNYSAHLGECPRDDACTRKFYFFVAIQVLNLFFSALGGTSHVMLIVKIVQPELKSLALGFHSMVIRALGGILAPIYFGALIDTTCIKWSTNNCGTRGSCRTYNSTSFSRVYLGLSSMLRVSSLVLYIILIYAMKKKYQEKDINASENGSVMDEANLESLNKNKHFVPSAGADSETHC
Briefly: Inhibition of OATP1B1 (unknown origin) expressed in HEK293 cells assessed as reduction of [3H]estradiol-17beta-glucuronide uptake after 3 mins by beta-counting. The data set is classed as ADME, cell-based. Summed up: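 Transfected HEK293 (G418) or MDCKII (hygromycin B) cells were co-incubated with 0-100 µM compound and [3H]-E2 17G (1 µM, 0.25 µCi/ml; OATP1B1, OATP1B3) or [3H]-E1S (1 µM; OATP2B1) in HBSS pH 7.4, 3 min at 37°C. OATP-negative uptake was subtracted, and results expressed as % vehicle. Two experiments were run in duplicate. IC50 came from non-linear dose-response fits.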

Data set [3] addresses T2, Solute carrier organic anion transporter family member 1B1. Briefly: Inhibition of OATP1B1 (unknown origin) expressed in HEK293 cells assessed as reduction of [3H]estradiol-17beta-glucuronide uptake after 3 mins by beta-counting in presence of OATP inhibitor BSP. The data set is classed as ADME, cell-based. As to conditions: hek293, 0.05 h; call rule not given here.
The target of data set [4] is T3, Solute carrier organic anion transporter family member 1B3 (Homo sapiens, UniProt Q9NPD5).
T3 sequence (Q9NPD5 whole entry): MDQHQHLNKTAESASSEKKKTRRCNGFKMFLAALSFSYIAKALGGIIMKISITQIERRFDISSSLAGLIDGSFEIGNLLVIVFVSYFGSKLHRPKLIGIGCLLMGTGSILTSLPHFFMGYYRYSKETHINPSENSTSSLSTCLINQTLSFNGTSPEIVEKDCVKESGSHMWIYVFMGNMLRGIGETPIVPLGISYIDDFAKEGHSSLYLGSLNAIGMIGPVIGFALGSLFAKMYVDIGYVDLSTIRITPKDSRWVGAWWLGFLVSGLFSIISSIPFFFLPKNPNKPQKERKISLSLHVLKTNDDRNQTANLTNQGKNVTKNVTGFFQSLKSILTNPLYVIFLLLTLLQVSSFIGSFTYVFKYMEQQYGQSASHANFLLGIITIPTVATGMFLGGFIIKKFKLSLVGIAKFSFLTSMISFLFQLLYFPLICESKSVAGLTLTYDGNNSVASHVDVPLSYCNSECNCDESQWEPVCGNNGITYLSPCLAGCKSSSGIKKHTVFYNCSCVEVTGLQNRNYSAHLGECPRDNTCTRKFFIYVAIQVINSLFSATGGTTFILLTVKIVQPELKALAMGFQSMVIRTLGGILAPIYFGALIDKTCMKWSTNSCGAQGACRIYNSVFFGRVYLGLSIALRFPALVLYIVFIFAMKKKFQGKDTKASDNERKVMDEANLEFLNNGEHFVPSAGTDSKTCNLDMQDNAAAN
Briefly: Inhibition of OATP1B3 (unknown origin) expressed in HEK293 cells assessed as reduction of [3H]estradiol-17beta-glucuronide uptake after 3 mins by beta-counting in presence of OATP inhibitor BSP. The data set is classed as ADME, cell-based. The following applies: hek293, 0.05 h.

Data set [5] is described as follows: fCmax in portal vein of patient with chronic noncirrhotic HCV infection at 700 mg. The data set is classed as ADME. The following applies: human.
Data set [6] can be described thus: Ratio of fCmax in portal vein of patient with chronic noncirrhotic HCV infection at 140 mg to IC50 for OATP2B1 (unknown origin) expressed in HEK293 cells. The arrangement: species or system Homo sapiens.
Data set [7] can be described thus: Cmax in patient with chronic noncirrhotic HCV infection at 140 mg. The data set is classed as ADME, organism-based. The arrangement: dose 140 mg. The following applies: human, in vivo.
Data set [8] deals with T2, Solute carrier organic anion transporter family member 1B1. The experiment in a line: Inhibition of OATP1B1 (unknown origin) expressed in HEK293 cells assessed as reduction of [3H]estradiol-17beta-glucuronide uptake at 10 uM after 3 mins by beta-counting. The data set is classed as ADME, cell-based. As to conditions: hek293, 0.05 h. The essentials:
as §1

Regarding `COc1cc([C@H]2Oc3cc([C@H]4Oc5cc(O)cc(O)c5C(=O)[C@@H]4O)ccc3O[C@@H]2CO)ccc1O` [SILYBIN A], the “inhibition (INH)” value is recorded as “Active” in data set [1], “Not Active” in data set [3], “Not Active” in data set [4] and “Active” in data set [8]. Also, the IC50 in data set [2] turned out to be 9.7 µM. In data set [5], this molecule had a fCmax of 0.22 µM. Besides, the Ratio in data set [6] is reported as 0.01. In data set [7], this molecule showed a Cmax of 40 ng/mL.

Turning to `COc1cc([C@@H]2Oc3cc([C@H]4Oc5cc(O)cc(O)c5C(=O)[C@@H]4O)ccc3O[C@H]2CO)ccc1O` [SILYBIN B], the “inhibition (INH)” value in data set [1] is “Active”; in data set [3] it was “Not Active”; in data set [4], “Not Active”; in data set [8], “Active”. Besides, the IC50 in data set [2] was 8.5 µM. The molecule further registered a fCmax in data set [5] of 0.7 µM. In addition, the Ratio in data set [6] was 0.16. Besides, the highest concentration (Cmax) in data set [7] was 8 ng/mL.

The values are drawn from ChEMBL document CHEMBL3526004, “Interaction of silymarin flavonolignans with organic anion-transporting polypeptides” (Drug Metab Dispos, 2013).
